TRPC4 block = inhibitors of mouse TRPC4 channel | Q9QUQ5 | HEK293 TRPC4beta/mu-opioid, DAMGO-evoked Fluo4 calcium flux; active compounds read low | B-score at 10 µM | 300,000 compounds, 0.39% hits | AID 2247;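 active = B-score over 3 SD under the library average, no early fluorescence shift, positive overall ratio signal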
Target sequence (Q9QUQ5 whole entry, looked up): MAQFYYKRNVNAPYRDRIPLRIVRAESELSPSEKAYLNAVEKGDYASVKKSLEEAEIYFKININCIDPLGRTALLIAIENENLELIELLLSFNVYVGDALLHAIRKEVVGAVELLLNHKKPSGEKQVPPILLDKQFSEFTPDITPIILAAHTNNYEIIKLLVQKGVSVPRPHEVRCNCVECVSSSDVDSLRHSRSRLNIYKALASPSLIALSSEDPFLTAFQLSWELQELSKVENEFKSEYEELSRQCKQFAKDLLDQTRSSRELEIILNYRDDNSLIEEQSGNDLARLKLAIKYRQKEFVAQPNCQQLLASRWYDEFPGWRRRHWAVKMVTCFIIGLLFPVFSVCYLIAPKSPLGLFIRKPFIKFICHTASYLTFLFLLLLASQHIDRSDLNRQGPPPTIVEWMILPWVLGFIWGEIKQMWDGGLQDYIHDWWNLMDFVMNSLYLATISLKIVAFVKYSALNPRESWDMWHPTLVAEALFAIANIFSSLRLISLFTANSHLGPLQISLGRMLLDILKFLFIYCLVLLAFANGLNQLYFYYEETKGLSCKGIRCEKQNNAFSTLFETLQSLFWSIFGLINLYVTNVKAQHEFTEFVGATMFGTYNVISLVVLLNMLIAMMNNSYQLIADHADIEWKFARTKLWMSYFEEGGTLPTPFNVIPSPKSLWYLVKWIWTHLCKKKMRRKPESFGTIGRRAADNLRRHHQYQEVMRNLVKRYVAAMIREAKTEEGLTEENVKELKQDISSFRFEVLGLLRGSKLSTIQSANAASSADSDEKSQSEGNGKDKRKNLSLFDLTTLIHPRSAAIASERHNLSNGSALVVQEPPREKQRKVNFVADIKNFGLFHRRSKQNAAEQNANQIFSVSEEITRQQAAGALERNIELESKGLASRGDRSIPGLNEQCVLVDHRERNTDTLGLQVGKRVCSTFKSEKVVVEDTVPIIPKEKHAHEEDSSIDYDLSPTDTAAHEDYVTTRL
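Assay system – HEK293 line stably carrying TRPC4beta and mu-opioid receptor · Doses – single dose · Detection – Fluo4 calcium-dye fluorescence, kinetic read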
DSG3 Ab inh = inhibitors of pemphigus antibody binding to human desmoglein-3 | DSG3-coupled beads, scFv-anti-DSG3-GFP binding, flow cytometry; active compounds read low | binding (percent of control), % at 10 µM | P32926 | 310,000 compounds, 0.48% hits;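 active = binding more than 3 SD below its plate's average and above zero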;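 note: hits lower antibody fragment binding to DSG3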
TRPC4 act = opens the mouse TRPC4 cation channel | Q9QUQ5 | B-score at 10 µM | HEK293 TRPC4beta/mu-opioid, Fluo4 calcium fluorescence; active compounds read high | 310,000 compounds, 0.49% hits | AID 2237;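 active = B-score above 5 SD of library B-scores, and initial fluorescence ratio not above library mean plus 5 SD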;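 note: positive B-score marks a calcium rise read as TRPC4 activation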
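Material: TRPC4beta and mu-opioid receptor HEK293 stable cells | Incubation: 45 min room-temperature Fluo4 loading, 110 s read | Detection: Kinetic Fluo4 calcium fluorescence | Measure: Integrated baseline-normalised fluorescence ratio, converted to per-well B score | Benchmarks: Low control buffer alone, high control maximal DAMGO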
TRPC6 inh = blocks the mouse TRPC6 cation channel. B-score at 10 µM. 310,000 compounds, 1.1% hits. HEK293-TRPC6, membrane potential dye, ACh-evoked depolarization; active compounds read low;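 active = B-score under library mean minus 3 SD, initial fluorescence not abnormally high, positive integrated signal ratio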;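 note: B-score derived from integrated fluorescence ratio over the kinetic read; more negative B-score means stronger inhibition of depolarization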
TRPC4 PAM = TRPC4 (mouse) allosteric potentiation | Q9QUQ5 | 310,000 compounds, 0.42% hits | AID 2227 | B-score at 10 µM | HEK293 TRPC4beta/mu-opioid, DAMGO EC20, Fluo-4 Ca2+ flux; active compounds read high;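 active = B-score of calcium response area above 5 SD of library B-scores, with initial fluorescence ratio within 5 SD of library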
TRPC6 activator = activators of mouse TRPC6 channel; Q61143; HEK293-TRPC6 membrane potential dye fluorescence; active compounds read high; B-score at 10 µM; 310,000 compounds, 0.13% hits; AID 2550;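 active = B-score of the integrated fluorescence ratio above library mean plus 3 SD, and starting fluorescence ratio within library mean plus 5 SD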;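 note: higher score means more depolarization so channel activation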
TRPC4 sel inh 2 = second selectivity test of TRPC6 inhibitors: effect on mouse TRPC4; shares compounds with TRPC6 inh; HEK293 TRPC4/MOR, membrane potential dye fluorescence; channel activated by saturating DAMGO dose; inhibition, % at 10 µM; 920 compounds, 42% hits; AID 2776;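 active = compounds whose fluorescence signal differed from control wells by over 3 SD, either direction, in both duplicate plates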
TRPC4 spec = mouse TRPC4 off-target activity of TRPC6 inhibitors | shares compounds with TRPC6 inh | HEK293 TRPC4/mu-opioid, membrane potential fluorescence | activity change, negative = inhibition, % at 10 µM | 920 compounds, 61% hits | AID 2777;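 active = rise or fall in signal beyond 3 SD of buffer-only wells in both replicate plates, either sign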;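 note: integrated kinetic ratio of fluorescence range over baseline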
HEK293 MPD ctr 2-1 = second check of TRPC6 inhibitor effects in parental HEK293 cells; 920 compounds, 31% hits; shares compounds with TRPC6 inh; parental HEK293 membrane potential dye fluorescence; maximal acetylcholine challenge after compound addition; signal change vs control, % at 10 µM;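 active = membrane potential signal moving either way by over 3 SD of the maximum-effect control, in both duplicate plates, meaning non-specific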
HEK293 MPD ctr-1 = parental HEK293 nonspecific activity of TRPC6 inhibitors; shares compounds with TRPC6 inh; parental HEK293 membrane potential dye fluorescence; membrane potential signal change, % at 10 µM; 920 compounds, 60% hits;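 active = membrane potential signal shifting up or down by more than 3 SD of buffer-only wells, on both duplicate plates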
HEK293 MPD ctr-2 = parental HEK293 nonspecific activity of TRPC6 modulators; shares compounds with TRPC6 inh; membrane potential dye fluorescence; membrane potential signal change, % at 10 µM; 2,400 compounds, 51% hits;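 active = membrane potential signal moves up or down beyond 5 SD from buffer-only wells, on both duplicate plates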
HEK293 MPD ctr 2-2 = second check of TRPC6 modulator effects in parental HEK293 cells; shares compounds with TRPC6 inh; inhibition, % at 10 µM; 2,400 compounds, 14% hits; membrane potential dye fluorescence; after compound, maximal acetylcholine stimulation;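 active = membrane potential signal drops by more than 5 SD from the mean control signal, in both duplicate plates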
TRPC4 ctr mod = mouse TRPC4 off-target activity of TRPC6 modulators | HEK293 TRPC4/mu-opioid, membrane potential fluorescence | shares compounds with TRPC6 inh | 2,400 compounds, 69% hits | percent change from control (negative = decrease, positive = increase), % at 10 µM;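 active = membrane potential signal moved up or down beyond 5 SD of buffer control wells, in both duplicate plates, actives on both sides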
TRPC4 ctr inh 2 = mouse TRPC4 off-target activity of TRPC6 modulators, second screen | shares compounds with TRPC6 inh | HEK293 TRPC4/mu-opioid, membrane potential dye fluorescence; stimulated with maximal-effect DAMGO | inhibition, % at 10 µM | 2,400 compounds, 55% hits;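 active = drop in membrane potential signal beyond 5 SD of the control wells in both duplicate plates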;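 note: TRPC4 counter screen for TRPC6 hits run under conditions tuned for TRPC6 not TRPC4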
TRPC6 block conf = mouse TRPC6 inhibitor confirmation | shares compounds with TRPC6 inh | HEK293-TRPC6, membrane potential dye, ACh-evoked depolarization | inhibition, % at 10 µM | 3,300 compounds, 43% hits;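 active = fluorescence ratio falls more than 5 SD below the full-stimulation control mean, in both duplicate runs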;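 note: integrated fluorescence ratio of peak minus minimum over baseline after agonist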
TRPC6 act confirm = mouse TRPC6 activator confirmation. shares compounds with TRPC6 inh. HEK293-TRPC6 membrane potential dye fluorescence, FDSS. activation, % at 10 µM. 2,800 compounds, 11% hits;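 active = ratio signal rise beyond 5 SD above unstimulated control wells' mean, seen in both duplicate runs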
Of the large screens only hits and unclear results are named; the others gave an inactive call (follow-up assays come after a bar, where shown). Shown are actives, neighbours in structure and some others; about 2.5% of the full set was active somewhere.

Cc1ccc(NC(=O)C(=O)NCCc2c[nH]c3ccccc23)cc1C	none
Cc1ccc(C2=NN(CC(=O)O)C(=O)CC2)cc1	none
Cc1cc(-c2ccc(/C=N/n3cnnc3)o2)c(C)c([N+](=O)[O-])c1	TRPC6 inh -6 | HEK293 MPD ctr-2 -221% | HEK293 MPD ctr 2-2 71% | TRPC4 ctr mod -44% | TRPC4 ctr inh 2 58% | TRPC6 block conf 48% | TRPC6 act confirm inactive
CN(C)CCC#CC(O)(c1ccccc1)c1ccccc1	TRPC6 inh -5.7 | HEK293 MPD ctr-2 inactive | HEK293 MPD ctr 2-2 98% | TRPC4 ctr mod 7.0% | TRPC4 ctr inh 2 inactive | TRPC6 block conf 84%
COc1ccc2c(Cl)c(C(=O)NCCCn3ccnc3)sc2c1Cl	none
CCOC(=O)N1CCN(S(=O)(=O)c2ccc(OCC)cc2)CC1	TRPC6 inh -6.2 | HEK293 MPD ctr-2 inactive | HEK293 MPD ctr 2-2 inactive | TRPC4 ctr mod 31% | TRPC4 ctr inh 2 inactive | TRPC6 block conf inactive
OCCN1CCN(Cc2cc(Cl)c3cccnc3c2O)CC1	none
c1ccc(-c2nc3nc4ccccc4nc3n2Cc2ccco2)cc1	none
COc1ccc(/C=C2\SC(=NCc3ccccc3)NC2=O)cc1	TRPC6 inh -6.21 | HEK293 MPD ctr-2 inactive | HEK293 MPD ctr 2-2 inactive | TRPC4 ctr mod inactive | TRPC4 ctr inh 2 inactive | TRPC6 block conf inactive | TRPC6 act confirm inactive
CN(C)c1ccc2nc3ccc(=[N+](C)C)cc-3sc2c1	TRPC6 inh -14 | HEK293 MPD ctr-2 -224% | HEK293 MPD ctr 2-2 132% | TRPC4 ctr mod -36% | TRPC4 ctr inh 2 66% | TRPC6 block conf 80% | TRPC6 act confirm inactive
Cc1c(Cl)c([N+](=O)[O-])nn1CCCC(=O)Nc1c(C)n(C)n(-c2ccccc2)c1=O	TRPC6 inh -6.5 | HEK293 MPD ctr-2 inactive | HEK293 MPD ctr 2-2 inactive | TRPC4 ctr mod inactive | TRPC4 ctr inh 2 inactive | TRPC6 block conf inactive | TRPC6 act confirm inactive
CN(C)C(CNc1ccc(S(C)(=O)=O)cc1[N+](=O)[O-])Cc1ccccc1 (configuration not stated)	TRPC6 inh -5.1 (no result: DSG3 Ab inh) | HEK293 MPD ctr-2 inactive | HEK293 MPD ctr 2-2 inactive | TRPC4 ctr mod inactive | TRPC4 ctr inh 2 32% | TRPC6 block conf inactive | TRPC6 act confirm inactive
CC(=O)N[C@@H](C)C(=O)N1CCN(S(=O)(=O)c2ccc(Cl)cc2)CC1	none
CCN(CC(=O)Nc1cc(Cl)ccc1C)C(=O)CCS(=O)(=O)c1ccc(C)cc1	TRPC6 inh -5.5 | HEK293 MPD ctr-2 inactive | HEK293 MPD ctr 2-2 inactive | TRPC4 ctr mod 13% | TRPC4 ctr inh 2 inactive | TRPC6 block conf inactive | TRPC6 act confirm inactive
O=C(NCc1ccco1)c1c[nH]c2ccc(S(=O)(=O)N3CCOCC3)cc2c1=O	none (no result: TRPC4 block, TRPC4 act, TRPC6 inh, TRPC4 PAM, TRPC6 activator)
CC1(C)c2[nH]c3ccccc3c2C[C@H]2C(=O)N(Cc3ccc(F)cc3)C(=O)N21	TRPC6 inh -5.5 | HEK293 MPD ctr-2 inactive | HEK293 MPD ctr 2-2 inactive | TRPC4 ctr mod -9.0% | TRPC4 ctr inh 2 inactive | TRPC6 block conf inactive | TRPC6 act confirm inactive
CC(C)CNC(=S)Nc1ccc(S(N)(=O)=O)cc1	none
COc1ccc(S(=O)(=O)Nc2ccc3c(c2)C(=O)N([C@H](C)CO)C[C@H](C)[C@@H](CN(C)S(=O)(=O)c2ccc(OC)cc2)O3)cc1	none (no result: TRPC4 block, TRPC4 act, TRPC6 inh, TRPC4 PAM, TRPC6 activator)
Cc1c(C(=O)NCC(c2ccco2)N2CCCC2)sc2ccccc12 (configuration not stated)	none (no result: TRPC4 block, TRPC4 act, TRPC6 inh, TRPC4 PAM, TRPC6 activator)
CCN(CC)CCSc1nnc2c3ccccc3n(CCc3ccccc3)c2n1	TRPC6 inh -7.55 | TRPC4 sel inh 2 18.5% | TRPC4 spec 0.5% | HEK293 MPD ctr 2-1 inactive | HEK293 MPD ctr-1 -198.5% | TRPC6 block conf inactive | TRPC6 act confirm inactive
c1ccc(-c2nc(N3CCCCCC3)c3ccccc3n2)nc1	TRPC6 inh -9.7 | HEK293 MPD ctr-2 -202.0% | HEK293 MPD ctr 2-2 70.0% | TRPC4 ctr mod -30.5% | TRPC4 ctr inh 2 73.0% | TRPC6 block conf 62.5% | TRPC6 act confirm inactive
O=C(CCCN1C(=O)S/C(=C/C=C/c2ccccc2)C1=O)Nc1ccc(C(=O)O)cc1	none
O=C(Nc1ccccc1C(=O)Nc1nnc(C(F)(F)F)s1)c1ccccc1Cl	TRPC6 inh -6.51 | HEK293 MPD ctr-2 121.0% | HEK293 MPD ctr 2-2 inactive | TRPC4 ctr mod 25.5% | TRPC4 ctr inh 2 54.5% | TRPC6 block conf 55.0%
Cc1cc(C)nc(Nc2nc(C)c3cc4c(cc3n2)OCO4)n1	TRPC6 inh -6.8 (no result: DSG3 Ab inh) | TRPC4 sel inh 2 inactive | TRPC4 spec 9.0% | HEK293 MPD ctr 2-1 -138% | HEK293 MPD ctr-1 8.5% | TRPC6 block conf inactive | TRPC6 act confirm inactive
NS(=O)(=O)c1ccc(Nc2nc(-c3ccc(F)cc3)cs2)cc1	none

Assay outcomes (PubChem BioAssay)
